Experimental data published in ChEMBL document CHEMBL4130342, “New semi-synthetic analogs of oleuropein show improved anticancer activity in vitro and in vivo” (Eur J Med Chem, 2017).

What follows are molecules tested on SK-BR-3 (assay: Antiproliferative activity against human SKBR3 cells after 72 hrs by MTT reduction assay). Settings: SK-BR-3, 72 h.
Assay type: functional, cell-based
Procedure, shortened: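 MTT reduction assay; adherent lines left to adhere overnight, suspension lines (HL-60, K562) seeded on the day. […] Incubation was 72 h at 37°C, with MTT added for the last 4 h. OD read at 545 nm (reference 690 nm). IC50 from 100(A0-A)/A0=50; means ± SD of 3 independent experiments.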

SMILES	IC50 [µM]
C/C=C1/[C@H](O[C@@H]2O[C@H](CO)[C@@H](O)[C@H](O)[C@H]2O)OC=C(C(=O)OC)[C@H]1CC(=O)O	> 15
C/C=C1/[C@H](O[C@@H]2O[C@H](COC(C)=O)[C@@H](OC(C)=O)[C@H](OC(C)=O)[C@H]2OC(C)=O)OC=C(C(=O)O)[C@H]1CC(=O)O	> 20
C/C=C1/[C@H](O[C@@H]2O[C@H](CO)[C@@H](O)[C@H](O)[C@H]2O)OC=C(C(=O)OC)[C@H]1CC(=O)OCCc1ccc(OC)c(OC)c1	> 15
C/C=C1/[C@H](O[C@@H]2O[C@H](COC(C)=O)[C@@H](OC(C)=O)[C@H](OC(C)=O)[C@H]2OC(C)=O)OC=C(C(=O)O)[C@H]1CC(=O)OCCCCCCCCCCCCCCCC	> 20
C/C=C1/[C@H](O[C@@H]2O[C@H](COC(C)=O)[C@@H](OC(C)=O)[C@H](OC(C)=O)[C@H]2OC(C)=O)OC=C(C(=O)OC)[C@H]1CC(=O)OCCC1CCCCC1	> 15
C/C=C1/[C@H](O[C@@H]2O[C@H](COC(C)=O)[C@@H](OC(C)=O)[C@H](OC(C)=O)[C@H]2OC(C)=O)OC=C(C(=O)OC)[C@H]1CC(=O)OCCc1ccc(OC)c(OC)c1 (stereo in doubt)	> 15
C/C=C1/[C@H](O[C@@H]2O[C@H](CO)[C@@H](O)[C@H](O)[C@H]2O)OC=C(C(=O)OC)[C@H]1CC(=O)OCCCc1ccc(OC)c(OC)c1 (stereo in doubt)	> 20
C/C=C1/[C@H](O[C@@H]2O[C@H](CO)[C@@H](O)[C@H](O)[C@H]2O)OC=C(C(=O)OC)[C@H]1CC(=O)OCCc1ccc(OC)cc1 (stereo in doubt)	> 20
C/C=C1/[C@H](O[C@@H]2O[C@H](COC(C)=O)[C@@H](OC(C)=O)[C@H](OC(C)=O)[C@H]2OC(C)=O)OC=C(C(=O)OC)[C@H]1CC(=O)OCCCC (stereo in doubt)	> 15
C/C=C1/[C@H](O[C@@H]2O[C@H](COC(C)=O)[C@@H](OC(C)=O)[C@H](OC(C)=O)[C@H]2OC(C)=O)OC=C(C(=O)O)[C@H]1CC(=O)OC (stereo in doubt)	> 20
C/C=C1/[C@H](O[C@@H]2O[C@H](CO)[C@@H](O)[C@H](O)[C@H]2O)OC=C(C(=O)OC)[C@H]1CC(=O)OCCc1ccc(F)cc1 (stereo in doubt)	> 20
C/C=C1/[C@H](O[C@@H]2O[C@H](COC(C)=O)[C@@H](OC(C)=O)[C@H](OC(C)=O)[C@H]2OC(C)=O)OC=C(C(=O)OC)[C@H]1CC(=O)OCCC(C)C (stereo in doubt)	> 15
C/C=C1/[C@H](O[C@@H]2O[C@H](CO)[C@@H](O)[C@H](O)[C@H]2O)OC=C(C(=O)OC)[C@H]1CC(=O)NCCC (stereo in doubt)	> 20
C#CCOC(=O)C[C@@H]1C(C(=O)OC)=CO[C@@H](O[C@@H]2O[C@H](COC(C)=O)[C@@H](OC(C)=O)[C@H](OC(C)=O)[C@H]2OC(C)=O)/C1=C/C (stereo in doubt)	> 15
C/C=C1/[C@H](O[C@@H]2O[C@H](COC(C)=O)[C@@H](OC(C)=O)[C@H](OC(C)=O)[C@H]2OC(C)=O)OC=C(C(=O)OC)[C@H]1CC(=O)OCc1ccccc1 (stereo in doubt)	> 15
C/C=C1/[C@H](O[C@@H]2O[C@H](COC(C)=O)[C@@H](OC(C)=O)[C@H](OC(C)=O)[C@H]2OC(C)=O)OC=C(C(=O)OC)[C@H]1CC(=O)OCc1ccc2c(c1)OCCO2 (stereo in doubt)	> 15
C/C=C1/[C@H](O[C@@H]2O[C@H](CO)[C@@H](O)[C@H](O)[C@H]2O)OC=C(C(=O)OC)[C@H]1CC(=O)OCc1ccco1 (stereo in doubt)	> 15
C/C=C1/[C@H](O[C@@H]2O[C@H](COC(C)=O)[C@@H](OC(C)=O)[C@H](OC(C)=O)[C@H]2OC(C)=O)OC=C(C(=O)OC)[C@H]1CC(=O)OCCc1ccc(F)cc1 (stereo in doubt)	> 20
C/C=C1/[C@H](O[C@@H]2O[C@H](CO)[C@@H](O)[C@H](O)[C@H]2O)OC=C(C(=O)OC)[C@H]1CC(=O)OCCCC (stereo in doubt)	> 15
C/C=C1/[C@H](O[C@@H]2O[C@H](COC(C)=O)[C@@H](OC(C)=O)[C@H](OC(C)=O)[C@H]2OC(C)=O)OC=C(C(=O)OC)[C@H]1CC(=O)OCc1ccc(OC)c(OC)c1 (stereo in doubt)	> 15
C/C=C1/[C@H](O[C@@H]2O[C@H](CO)[C@@H](O)[C@H](O)[C@H]2O)OC=C(C(=O)OC)[C@H]1CC(=O)OCCC (stereo in doubt)	> 15
C/C=C1/[C@H](O[C@@H]2O[C@H](COC(C)=O)[C@@H](OC(C)=O)[C@H](OC(C)=O)[C@H]2OC(C)=O)OC=C(C(=O)OC)[C@H]1CC(=O)SCCC (stereo in doubt)	> 15
C/C=C1/[C@H](O[C@@H]2O[C@H](COC(C)=O)[C@@H](OC(C)=O)[C@H](OC(C)=O)[C@H]2OC(C)=O)OC=C(C(=O)OC)[C@H]1CC(=O)OCCc1ccc([N+](=O)[O-])cc1 (stereo in doubt)	> 20
C#CCOC(=O)C[C@@H]1C(C(=O)OC)=CO[C@@H](O[C@@H]2O[C@H](CO)[C@@H](O)[C@H](O)[C@H]2O)/C1=C/C (stereo in doubt)	> 15
C/C=C1/[C@H](O[C@@H]2O[C@H](COC(C)=O)[C@@H](OC(C)=O)[C@H](OC(C)=O)[C@H]2OC(C)=O)OC=C(C(=O)OC)[C@H]1CC(=O)SCCc1ccccc1 (stereo in doubt)	> 15
OCCc1ccc(O)c(O)c1 [HYDROXYTYROSOL]	201
C/C=C1/[C@H](O[C@@H]2O[C@H](CO)[C@@H](O)[C@H](O)[C@H]2O)OC=C(C(=O)OC)[C@H]1CC(=O)OCCc1ccc(O)cc1 [LIGSTROSIDE]	> 20

Second part, the molecule after the results:

IC50 [µM]	SMILES
> 15	C=C(C)CCOC(=O)C[C@@H]1C(C(=O)OC)=CO[C@@H](O[C@@H]2O[C@H](COC(C)=O)[C@@H](OC(C)=O)[C@H](OC(C)=O)[C@H]2OC(C)=O)/C1=C/C
> 15	C/C=C1/[C@H](O[C@@H]2O[C@H](COC(C)=O)[C@@H](OC(C)=O)[C@H](OC(C)=O)[C@H]2OC(C)=O)OC=C(C(=O)OC)[C@H]1CC(=O)O
> 15	C/C=C1/[C@H](O[C@@H]2O[C@H](CO)[C@@H](O)[C@H](O)[C@H]2O)OC=C(C(=O)OC)[C@H]1CC(=O)OCC (stereo in doubt)
> 20	C/C=C1/[C@H](O[C@@H]2O[C@H](CO)[C@@H](O)[C@H](O)[C@H]2O)OC=C(C(=O)O)[C@H]1CC(=O)OC (stereo in doubt)
> 20	C/C=C1/[C@H](O[C@@H]2O[C@H](COC(C)=O)[C@@H](OC(C)=O)[C@H](OC(C)=O)[C@H]2OC(C)=O)OC=C(C(=O)OC)[C@H]1CC(=O)OCCc1ccc(OC)cc1 (stereo in doubt)
> 20	C=CCOC(=O)C[C@@H]1C(C(=O)OC)=CO[C@@H](O[C@@H]2O[C@H](COC(C)=O)[C@@H](OC(C)=O)[C@H](OC(C)=O)[C@H]2OC(C)=O)/C1=C/C (stereo in doubt)
> 15	C/C=C1/[C@H](O[C@@H]2O[C@H](CO)[C@@H](O)[C@H](O)[C@H]2O)OC=C(C(=O)OC)[C@H]1CC(=O)OCc1ccccc1 (stereo in doubt)
> 15	C=C(C)CCOC(=O)C[C@@H]1C(C(=O)OC)=CO[C@@H](O[C@@H]2O[C@H](CO)[C@@H](O)[C@H](O)[C@H]2O)/C1=C/C (stereo in doubt)
> 15	C/C=C1/[C@H](O[C@@H]2O[C@H](CO)[C@@H](O)[C@H](O)[C@H]2O)OC=C(C(=O)OC)[C@H]1CC(=O)OCc1ccc2c(c1)OCCO2 (stereo in doubt)
> 15	C/C=C1/[C@H](O[C@@H]2O[C@H](CO)[C@@H](O)[C@H](O)[C@H]2O)OC=C(C(=O)OC)[C@H]1CC(=O)OC (stereo in doubt)
> 15	C/C=C1/[C@H](O[C@@H]2O[C@H](COC(C)=O)[C@@H](OC(C)=O)[C@H](OC(C)=O)[C@H]2OC(C)=O)OC=C(C(=O)OC)[C@H]1CC(=O)OCCc1ccc2c(c1)OCCO2 (stereo in doubt)
> 15	C/C=C1/[C@H](O[C@@H]2O[C@H](COC(C)=O)[C@@H](OC(C)=O)[C@H](OC(C)=O)[C@H]2OC(C)=O)OC=C(C(=O)OC)[C@H]1CC(=O)OCc1ccco1 (stereo in doubt)
> 20	C/C=C1/[C@H](O[C@@H]2O[C@H](COC(C)=O)[C@@H](OC(C)=O)[C@H](OC(C)=O)[C@H]2OC(C)=O)OC=C(C(=O)OC)[C@H]1CC(=O)OCCCc1ccc(OC)c(OC)c1 (stereo in doubt)
> 20	C/C=C1/[C@H](O[C@@H]2O[C@H](CO)[C@@H](O)[C@H](O)[C@H]2O)OC=C(C(=O)OC)[C@H]1CC(=O)OCCc1ccc([N+](=O)[O-])cc1 (stereo in doubt)
> 15	C/C=C1/[C@H](O[C@@H]2O[C@H](COC(C)=O)[C@@H](OC(C)=O)[C@H](OC(C)=O)[C@H]2OC(C)=O)OC=C(C(=O)OC)[C@H]1CC(=O)OCC (stereo in doubt)
> 20	C/C=C1/[C@H](O[C@@H]2O[C@H](CO)[C@@H](O)[C@H](O)[C@H]2O)OC=C(C(=O)OC)[C@H]1CC(=O)OCCc1ccc2c(c1)OCCO2 (stereo in doubt)
> 15	C/C=C1/[C@H](O[C@@H]2O[C@H](COC(C)=O)[C@@H](OC(C)=O)[C@H](OC(C)=O)[C@H]2OC(C)=O)OC=C(C(=O)OC)[C@H]1CC(=O)OC (stereo in doubt)
> 15	C/C=C1/[C@H](O[C@@H]2O[C@H](CO)[C@@H](O)[C@H](O)[C@H]2O)OC=C(C(=O)OC)[C@H]1CC(=O)OCc1ccc(OC)c(OC)c1 (stereo in doubt)
